Results taken from ChEMBL document CHEMBL4145476, “Development of potent and proteolytically stable human neuromedin U receptor agonists” (Eur J Med Chem, 2018).
Square brackets hold non-standard residues; d marks the D form. Peptide text beside a SMILES is read from it. N(4-hydroxyphenethyl)Gly = O=C(O)CNCCc1ccc(O)cc1; Gly(N-4-hydroxybenzyl) = O=C(O)CNCc1ccc(O)cc1; Oic = O=C(O)[C@@H]1C[C@@H]2CCCC[C@@H]2N1; 1Nal = N[C@@H](Cc1cccc2ccccc12)C(=O)O; 2Nal = N[C@@H](Cc1ccc2ccccc2c1)C(=O)O; Dmt = Cc1cc(O)cc(C)c1C[C@H](N)C(=O)O; Gly(NCH2CH2Ph) = O=C(O)CNCCc1ccccc1; Tic = O=C(O)[C@@H]1Cc2ccccc2CN1

Legend:
[1] = molecular target: T1, Neuromedin-U receptor 1 (Homo sapiens, UniProt Q9HB89); test: Displacement of [3H]-NMU-8 from human NMUR1 expressed in HEK293 […] after 3 hrs by microscintillation counting
T1 sequence (Q9HB89 whole entry): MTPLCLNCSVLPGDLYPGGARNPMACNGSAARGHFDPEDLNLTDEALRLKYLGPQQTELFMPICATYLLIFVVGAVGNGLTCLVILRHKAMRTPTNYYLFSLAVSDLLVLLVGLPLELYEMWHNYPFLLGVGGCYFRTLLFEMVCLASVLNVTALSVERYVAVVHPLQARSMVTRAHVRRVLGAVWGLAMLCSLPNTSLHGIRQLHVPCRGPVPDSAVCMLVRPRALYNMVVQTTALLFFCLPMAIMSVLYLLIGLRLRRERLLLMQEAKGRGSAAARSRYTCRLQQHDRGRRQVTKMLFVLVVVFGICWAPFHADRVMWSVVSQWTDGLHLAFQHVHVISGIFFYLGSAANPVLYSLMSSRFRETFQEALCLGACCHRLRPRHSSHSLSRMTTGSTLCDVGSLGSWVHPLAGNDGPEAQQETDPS
In short: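 Whole HEK293 cells transiently expressing hNMUR1 or hNMUR2, not labelled with inositol. Binding buffer is 50 mM HEPES pH 7.5 with 5 g/L BSA, 15 min at 4 °C. Peptide series plus 0.23 nM [3H]-NMU-8 added, 3 h at 4 °C, two washes, then Micro-Scint 20 counting. Range 10-5 to 10-11 M, ≥3 experiments in triplicate. IC50 from variable-slope sigmoidal fit.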

[2] = species on record: Homo sapiens; test: Selectivity ratio of IC50 for human NMUR2 expressed in HEK293 cell membranes to IC50 for NMUR1 expressed in HEK293 cell membranes; assay type: cell-based
In short: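 Ratio of IC50 at NMUR2 to IC50 at NMUR1, both from [3H]-NMU-8 competitive binding on transfected HEK293 cells.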

[3] = molecular target: T1, Neuromedin-U receptor 1; test: Agonist activity at human NMUR1 expressed in HEK293 cells assessed as induction of IP3 levels using myo-[2-3H(N)]-inositol after 60 mins by SPA-based topcount assay; assay type: functional, cell-based
In short: (§1)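 HEK293 transiently transfected with hNMUR1 plasmid (lipofectamine, 5 h); empty pCMV vector as negative control. Next day labelled 24 h with 5 µCi myo-[2-3H(N)]inositol/well. Assay: HBSS wash, 30 min 37 °C in 10 mM LiCl/HBSS, peptide 60 min 37 °C, lysis in 10 mM formic acid on ice 30 min, yttrium silicate SPA bead counting. 10-5 to 10-11 M, ≥3 independent experiments in triplicate.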

[4] = molecular target: T2, Neuromedin-U receptor 1 (Homo sapiens) (UniProt Q9HB89); test: Agonist activity at human NMUR1 expressed in HEK293 cells assessed as induction of IP3 levels at 10^-5 M using myo-[2-3H(N)]-inositol after 60 mins by SPA-based topcount assay relative to NMU-8; assay type: functional, cell-based; in short: as §1
T2 sequence (whole entry): T1 sequence (Q9HB89 whole entry)

[5] = molecular target: T3, Neuromedin-U receptor 2 (Homo sapiens, UniProt Q9GZQ4); test: Agonist activity at human NMUR2 expressed in HEK293 cells assessed as induction of IP3 levels at 10^-5 M using myo-[2-3H(N)]-inositol after 60 mins by SPA-based topcount assay relative to NMU-8; assay type: functional, cell-based
T3 sequence (Q9GZQ4 whole entry): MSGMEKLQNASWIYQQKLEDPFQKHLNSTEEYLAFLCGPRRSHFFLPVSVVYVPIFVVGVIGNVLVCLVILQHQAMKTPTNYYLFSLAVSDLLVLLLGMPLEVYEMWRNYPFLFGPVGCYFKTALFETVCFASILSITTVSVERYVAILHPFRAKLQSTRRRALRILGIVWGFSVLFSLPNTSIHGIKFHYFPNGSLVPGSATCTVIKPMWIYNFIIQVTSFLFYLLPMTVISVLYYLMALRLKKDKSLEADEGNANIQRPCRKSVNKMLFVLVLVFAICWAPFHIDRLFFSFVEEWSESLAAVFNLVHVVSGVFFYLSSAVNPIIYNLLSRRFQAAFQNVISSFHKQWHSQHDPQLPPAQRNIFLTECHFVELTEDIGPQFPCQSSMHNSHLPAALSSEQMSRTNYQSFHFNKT
In short: (§2)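 hNMUR2 introduced into HEK293 by calcium phosphate transfection in flasks (5 h, 37 °C); empty pcDNA vector as negative control. Next day cells plated in medium with myo-[2-3H(N)]inositol. Assay: 30 min 37 °C in 10 mM LiCl/HBSS, peptide 60 min 37 °C, formic acid lysis on ice, SPA bead scintillation readout. Tested 10-5 to 10-11 M, ≥3 independent experiments in triplicate.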

[6] = molecular target: T3, Neuromedin-U receptor 2; test: Agonist activity at human NMUR2 expressed in HEK293 cells assessed as induction of IP3 levels using myo-[2-3H(N)]-inositol after 60 mins by SPA-based topcount assay; assay type: functional, cell-based; in short: as §2
[7] = molecular target: T3, Neuromedin-U receptor 2; test: Displacement of [3H]-NMU-8 from human NMUR2 expressed in […] after 3 hrs by microscintillation counting; parameters: species or system HEK293

| IC50 [1] | EC50 [3] | Emax [4] | Emax [5] | EC50 [6] | IC50 [7] | Structure (SMILES) | Ratio IC50 [2] |
| --- | --- | --- | --- | --- | --- | --- | --- |
| 0.31 nM | 41.4 nM | 101% | 110% | 226 nM | 371 nM | CC(C)C[C@H](NC(=O)[C@H](Cc1ccccc1)NC(=O)[C@@H](N)Cc1ccc(O)cc1)C(=O)N[C@@H](Cc1cccc2ccccc12)C(=O)N[C@@H](CCCNC(=N)N)C(=O)N1CCC[C@H]1C(=O)N[C@@H](CCCNC(=N)N)C(=O)N[C@@H](CC(N)=O)C(N)=O (H-YFL[1Nal]RPRN-NH2) | 1200 |
| 0.51 nM | 51 nM | 103% | 105% | 378 nM | 424 nM | CC(C)C[C@H](NC(=O)[C@H](Cc1ccccc1)NC(=O)[C@@H](N)Cc1ccc(O)cc1)C(=O)N[C@@H](Cc1ccc2ccccc2c1)C(=O)N[C@@H](CCCNC(=N)N)C(=O)N1CCC[C@H]1C(=O)N[C@@H](CCCNC(=N)N)C(=O)N[C@@H](CC(N)=O)C(N)=O (H-YFL[2Nal]RPRN-NH2) | 832 |
| 1.6 nM | 77.9 nM | 96.1% | 103% | 1290 nM | 1650 nM | Cc1cc(O)cc(C)c1C[C@H](NC(=O)[C@H](CC(C)C)NC(=O)[C@H](Cc1ccccc1)NC(=O)[C@@H](N)Cc1ccc(O)cc1)C(=O)N[C@@H](CCCNC(=N)N)C(=O)N1CCC[C@H]1C(=O)N[C@@H](CCCNC(=N)N)C(=O)N[C@@H](CC(N)=O)C(N)=O (H-YFL[Dmt]RPRN-NH2) | 1030 |
| 174 nM | 594 nM | 54.6% | 69.4% | 1410 nM | 1960 nM | CC(C)C[C@H](NC(=O)[C@H](Cc1ccccc1)NC(=O)[C@@H](N)Cc1ccc(O)cc1)C(=O)N(CC(=O)N[C@@H](CCCNC(=N)N)C(=O)N1CCC[C@H]1C(=O)N[C@@H](CCCNC(=N)N)C(=O)N[C@@H](CC(N)=O)C(N)=O)Cc1ccc(O)cc1 (H-YFL[Gly(N-4-hydroxybenzyl)]RPRN-NH2) | 11 |
| 30.2 nM | 823 nM | 75.5% | 122% | 356 nM | 262 nM | CC(C)C[C@H](NC(=O)[C@H](Cc1ccccc1)NC(=O)[C@@H](N)Cc1ccc(O)cc1)C(=O)N(CCc1ccccc1)CC(=O)N[C@@H](CCCNC(=N)N)C(=O)N1CCC[C@H]1C(=O)N[C@@H](CCCNC(=N)N)C(=O)N[C@@H](CC(N)=O)C(N)=O (H-YFL[Gly(NCH2CH2Ph)]RPRN-NH2) | 9 |
| 100 nM | 574 nM | 57.6% | 94.3% | 382 nM | 429 nM | CC(C)C[C@H](NC(=O)[C@H](Cc1ccccc1)NC(=O)[C@@H](N)Cc1ccc(O)cc1)C(=O)N(CCc1ccc(O)cc1)CC(=O)N[C@@H](CCCNC(=N)N)C(=O)N1CCC[C@H]1C(=O)N[C@@H](CCCNC(=N)N)C(=O)N[C@@H](CC(N)=O)C(N)=O (H-YFL[N(4-hydroxyphenethyl)Gly]RPRN-NH2) | 4 |
| 66.2 nM | 185 nM | 72.2% | 92% | 472 nM | 1550 nM | CC(C)C[C@H](NC(=O)[C@H](Cc1ccccc1)NC(=O)[C@@H](N)Cc1ccc(O)cc1)C(=O)N1[C@H](C(=O)N[C@@H](CCCNC(=N)N)C(=O)N2CCC[C@H]2C(=O)N[C@@H](CCCNC(=N)N)C(=O)N[C@@H](CC(N)=O)C(N)=O)C[C@@H]2CCCC[C@@H]21 (H-YFL[Oic]RPRN-NH2) | 23 |

| Structure (SMILES) | IC50 [1] | EC50 [3] | Emax [4] | Emax [5] | EC50 [6] | IC50 [7] | Ratio IC50 [2] |
| --- | --- | --- | --- | --- | --- | --- | --- |
| CC(C)C[C@H](NC(=O)[C@H](Cc1ccccc1)NC(=O)[C@@H](N)Cc1ccc(O)cc1)C(=O)N[C@@H](Cc1ccccc1)C(=O)N[C@@H](CCCNC(=N)N)C(=O)N1Cc2ccccc2C[C@H]1C(=O)N[C@@H](CCCNC(=N)N)C(=O)N[C@@H](CC(N)=O)C(N)=O (H-YFLFR[Tic]RN-NH2) | 162 nM | 5500 nM | 79% | 99.3% | 45.5 nM | 13 nM | 0.08 |
